The results in this text go back to ChEMBL document CHEMBL1914285, “Identification of new antimalarial leads by use of virtual screening against cytochrome bc₁” (Bioorg Med Chem, 2011).

SMILES strings stand for the structures.

For orientation: IC50 means the concentration at which inhibition is half-maximal. High values mean lower potency, low ones higher potency.

For this assay, the system named is Plasmodium falciparum. The experiment in a line: Antiplasmodial activity against chloroquine-resistant Plasmodium falciparum W2 infected in human erythrocytes after 48 hrs by FACS analysis. Format: functional, organism-based. The note with it: W2, 48 h. In outline:
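Ring-stage W2-infected human RBCs at ~1% parasitemia, sorbitol (5%) synchronized; 48 h at 37 °C with compounds in RPMI-1640, 25 mM HEPES pH 7.4, 10% heat-inactivated human serum (or 0.5% Albumax/2% human serum), 100 hypoxanthine, 3% O2/5% CO2/91% N2. Cells fixed in 2% HCHO, stained with 1 nM YOYO-1 (NH4Cl/Triton X-100), flow cytometry at ex 488/em 520 nm; IC50 by curve fitting.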
A general note: A flow cytometer gives signals particle by particle.

With `Cc1ccccc1OCCSc1nnc(-c2c[nH]c3ccccc23)n1C`, inhibition was half-maximal at 6.69 µM (IC50).
To `COc1ccc2[nH]c3nc(SCC(=O)Nc4nc(C(C)(C)C)cs4)nnc3c2c1` belongs 27.1 µM.
To `CCCNc1nnc(SCc2cscn2)s1` belongs above 50 µM; to `O=C(NCc1ccoc1)C1CCC(Cn2c(=S)[nH]c3ccccc3c2=O)CC1` (stereo not drawn), above 50 µM.
As to `Cn1c(SCc2nc(-c3cccs3)no2)nnc1-c1c[nH]c2ccccc12`, the IC50 was 29.5 µM.
Molecule `COc1ccc(NC(=O)CCCn2c(=S)[nH]c3ccccc3c2=O)cc1OC` displayed a half-maximal inhibitory concentration (IC50) above 50 µM.
To `Cc1ccc(NC(=O)CSc2nc(O)cc(NS(=O)(=O)c3ccccc3)n2)cc1` belongs above 50 µM; to `c1ccn2cc(CSc3nnc(C4CC4)o3)nc2c1`, above 50 µM; to `Cn1c(SCc2nc(-c3ccc(Cl)cc3)no2)nnc1-c1c[nH]c2ccccc12`, above 50 µM.
Take `Cc1ccc(CNC(=O)CCn2c(=S)[nH]c3cc4c(cc3c2=O)OCO4)o1`: the IC50 was above 50 µM.
The molecule `CCn1c(SCc2nc(-c3cccs3)no2)nnc1-c1c[nH]c2ccccc12` registered an IC50 of 28.5 µM.
`Cc1nc2ccccc2nc1CSCc1ccco1` showed an IC50 above 50 µM.
In the case of `Cc1ccc2[nH]c3nc(SCC(=O)Nc4sc5c(c4C#N)CCCC5)nnc3c2c1`, the IC50 was above 50 µM.
For `O=C(NCc1cccnc1)C1CCC(Cn2c(=S)[nH]c3ccccc3c2=O)CC1` (stereo not drawn), the IC50 stood at 1.97 µM.
`Cc1ccc(C)n1CCSc1nc(N)cc(N)n1` gave an IC50 above 50 µM.
In turn, `COc1ccc(-c2noc(CSc3nnc(-c4c[nH]c5ccccc45)n3C)n2)cc1OC` registered an IC50 of 12.1 µM.
Take `COc1ccc(SCCc2ccc(C)nc2)cc1`: the IC50 is above 50 µM.
To `NC(=O)C(CC(=O)c1csc(C2CCCNC2)n1)Cc1c[nH]c2ccccc12` (stereo not drawn) belongs above 50 µM; to `O=C(CSc1nnc(-c2c[nH]c3ccccc23)o1)c1ccc2c(c1)OCCO2`, above 50 µM; to `c1cnc(SCCOc2ccc3c(c2)CCC3)nc1`, above 50 µM.
`CCSc1nnc(NC(=O)CS(=O)(=O)c2c[nH]c3ccccc23)s1` showed an IC50 above 50 µM.
The molecule `O=C(Cc1ccc2c(c1)CCC2)NCCc1ccco1` came in with an IC50 above 50 µM.
For `CSCCC(N)c1nc(C(=O)CC(Cc2c[nH]c3ccccc23)C(N)=O)cs1` (stereo not drawn), the IC50 is above 50 µM.
